From PubChem
ANO1 activ – TMEM16A chloride channel activators or potentiators, primary screen, cell-based, HTS. Anoctamin-1 (Mus musculus), Q8BHY3. HEK293 TMEM16A/YFP-H148Q/I152L, iodide quench fluorescence; hits give low values. B-score at 10 µM. 340,000 tested, 0.3% active;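 active means fluorescence-ratio B-score plate-corrected deviation score at least 3 library SD below zero, with starting fluorescence score within 5 deviations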;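 further: channel opened by trigger with iodide after compound preincubation; score built on the fluorescence ratio of max minus min over baseline; more negative score means more quench and so TMEM16A activation or potentiation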
TMEM16A inh – TMEM16A chloride channel inhibitors, primary screen, cell-based, HTS; HEK293 TMEM16A/YFP iodide influx fluorescence, ionomycin; Anoctamin-1 (Mus musculus), Q8BHY3; normalized B-score (activity score, 25-100; higher = stronger inhibition) at 10 µM; 310,000 tested, 1.2% active;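 active means ratio plate-corrected score three or more library SD toward inhibition, starting fluorescence score within five deviations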;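 further: score derived from kinetic fluorescence span divided by baseline fluorescence per well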
UBC13 polyUb – UBC13 polyubiquitin chain formation inhibitors, primary screen, biochemical, TR-FRET, uHTS. inhibition, % at 20 µM. 330,000 tested, 0.47% active; in the data active means inhibition above about 45%, passing the limit was not always enough; inconclusive means no clear call, values can overlap the other calls
FID counter – compounds displacing fluorescent DNA intercalator, primary screen, artefact control for HCV NS3 helicase inhibitor project, biochemical, FID fluorescence. inhibition, % at 7.9 µM. 290,000 tested, 0.17% active. DNA fluorescent intercalator displacement; in the data active means inhibition above about 37%;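 further: higher means more ethidium bromide displaced from hairpin DNA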
Apaf-1 inh – inhibitors of human Apaf-1 apoptosome, primary screen, biochemical, DEVD-Rh110 fluorescence, uHTS; Apoptotic protease-activating factor 1 (Homo sapiens), O14727; 330,000 tested, 0.71% active; inhibition, % at 20 µM; reconstituted apoptosome caspase-3 activity; AID 489030, 2010; active means inhibition of at least 40% at 20 µM
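Material: reconstituted apoptosome with Apaf-1, cytochrome c, caspase-9, procaspase-3, dATP; medium: pH 7.5 Hepes buffer with CHAPS, BSA, DTT; also added: cytochrome c and DEVD-Rh110 substrate; timing: 30 min plus 50 min, RT; signal: Rh110 fluorescence intensity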
Each line names hits and unclear results; the compound was inactive in the other large screens. Compounds with a hit are over-represented: about 2.4% of the library has one in this group of screens.

CCOc1ccc(Cl)cc1/C=N/O	none
CCN(Cc1ccccc1)C(=O)c1cccc(S(=O)(=O)N2CCN(c3ccccc3)CC2)c1	none (no result: FID counter)
Cc1ccc(C)c(OCc2cc(C(=O)NC3CCOC(C)(C)C3)no2)c1 (configuration not stated)	none
CCN(CC)S(=O)(=O)c1ccc(N2CCN(CCOc3ccc(OC)cc3)CC2)nc1	none
CCC(C)NC(=O)c1ccc([N+](=O)[O-])c(Cl)c1 (configuration not stated)	none
CC(=O)NC(Cc1ccccc1)c1ccc2c(c1)OCCCO2 (configuration not stated)	none
COCCNC(=S)N(CCc1c(C)[nH]c2ccc(Cl)cc12)Cc1cccs1	TMEM16A inh 100
CCN1/C(=C/C=C/C=C/c2sc3ccccc3[n+]2CC)Sc2ccccc21	UBC13 polyUb inconclusive, Apaf-1 inh 79.8 (no result: ANO1 activ)
CCOC(=O)N1CCC(NC(=O)c2ccc3c(c2)sc2nc(-c4ccc(OC)cc4)cn23)CC1	Apaf-1 inh 44 (no result: ANO1 activ)
COc1cccc(CN(C)C(=O)c2cccc(S(=O)(=O)NCc3ccccc3)c2)c1OC	none (no result: FID counter)
Cc1ccc(NC(=O)CN2C(=O)S/C(=C/c3ccc(O)c([N+](=O)[O-])c3)C2=O)cc1C	none (no result: TMEM16A inh)
Cc1ccc(S(=O)(=O)CCC(=O)N(CCN2CCOCC2)c2nc3ccccc3s2)cc1	none (no result: FID counter)
CC(C)(C)c1ccc(S(=O)(=O)N2CCN(CC(=O)N3CC(=O)Nc4ccccc43)CC2)cc1	ANO1 activ -37.8 (no result: TMEM16A inh, FID counter)
Cc1c(N2C(=O)c3cccc4cccc(c34)C2=O)cnn1C	none
O=C1c2cccc3cc([N+](=O)[O-])cc(c23)C(=O)N1CCN1CCCC1	FID counter 71.6 (no result: TMEM16A inh)
CN(C)c1c([N+](=O)[O-])ncn1C	ANO1 activ -9.6, UBC13 polyUb inconclusive
Nc1cc(Cl)ccc1C(=O)OCC(=O)N1CCCCCC1	none (no result: TMEM16A inh, FID counter)
Oc1ccc(/C=N/Nc2cc(N3CCOCC3)nc(N3CCOCC3)n2)cc1O	none
CC[n+]1c(/C=C/Nc2ccccc2)sc2ccccc21	none
Cc1ccc(Sc2ccc(NC(=O)CCN3C(=O)NC4(CCCC4)C3=O)cc2)c(C)c1	ANO1 activ -24 (no result: TMEM16A inh, FID counter)
COC(=O)C1N[C@@H]([C@@H](NC(=O)COc2ccccc2)C(=O)NC2CC2)SC1(C)C (some centres not stated)	none (no result: FID counter)
CCOC(=O)c1ccc(N2CCOCC2)c(NC(=O)COCC(=O)O)c1	none
N#Cc1cnn(Cc2ccccc2)c1/N=C/N1CCOCC1	none
CC(=O)C1=C(O)C(=O)N(c2ccc(C(=O)O)cc2)C1c1ccccc1 (configuration not stated)	ANO1 activ -13.8
Nc1ccc2nc(CN3CCOCC3)[nH]c2c1	ANO1 activ -19
CN1CCc2c(sc(N)c2C(N)=O)C1	none
O=S(=O)(Nc1nc(-c2sccc2Cl)cs1)c1cc(Cl)ccc1Cl	TMEM16A inh 100
CCOc1ccc(NC(=O)c2cc(S(=O)(=O)N3CCCCC3)c[nH]2)cc1	none
C=CCN=C(NC#N)SCC(=O)c1cccc(OC)c1	TMEM16A inh 25
CC(C)Cc1ccc(C(C)C(N)=NCCc2ccccc2)cc1 (configuration not stated)	FID counter 39
NC(=O)c1cc(S(=O)(=O)N2CCOCC2)ccc1N1CCCC1	none
COc1cccc(NS(=O)(=O)c2c(C(=O)N3CCCCCC3)c(C)n(C)c2C)c1	none
COc1cccc(CN(C)C(=O)c2ccc(OCC(=O)Nc3cccc(C(F)(F)F)c3)c(OC)c2)c1	TMEM16A inh 100 (no result: FID counter)
Cc1c(CCOC(=O)C23CC4CC(CC(C4)C2)C3)sc[n+]1Cc1ccccc1	none
CCOC(=O)c1c(C)oc2cc(Br)c(OC(C)C(=O)OCC)cc12 (configuration not stated)	TMEM16A inh 25
O=c1oc2ccccc2nc1/C=C(O)/C=C/c1ccc(F)cc1	FID counter 40.0
CCCN1C2CCCC1CC(NC(=O)c1ccccc1OC)C2 (configuration not stated)	TMEM16A inh 100
COC(=O)c1c(C)[nH]c(C)c1-c1cccc([N+](=O)[O-])c1	ANO1 activ -7.7
CC1CCN(C(=O)CSc2nnc(Cn3c(=O)sc4ccccc43)n2C)CC1	Apaf-1 inh 42.6
CN1CCN(S(=O)(=O)c2ccc(SCCOc3ccccc3)nc2)CC1	none
COc1ccc(CN2CCN(c3ccc(F)cc3)CC2)c(OC)c1OC	none
COc1cc(OC)c(NC2c3ccccc3C(=O)N2c2cc(C)ccn2)cc1Cl (configuration not stated)	none
CN(c1ccccc1C(=O)Nc1cccc(Br)c1)S(=O)(=O)c1ccccc1	none
COc1ccc(NCc2cc3ccccc3[nH]c2=O)cc1	none
CC(Cc1ccc(O)c(O)c1)C(C)Cc1ccc(O)c(O)c1 (configuration not stated)	TMEM16A inh 100 (no result: ANO1 activ, FID counter)
O=C1S/C(=C\c2ccc(O)c([N+](=O)[O-])c2)C(=O)N1Cc1cccc([N+](=O)[O-])c1	TMEM16A inh 100
CCCn1nc(NS(=O)(=O)c2cccc3nonc23)c2cc3cccc(C)c3nc21	TMEM16A inh 100
FC(F)Oc1ccccc1NC(=S)Nc1cccnc1	none
CCn1c(SCC(=O)Nc2ccccc2OC)nc2ccccc2c1=O	none
COc1ccc(OCCCC(=O)N2CCCc3ccccc32)cc1	ANO1 activ -6.4
COc1ccc(-n2c(C)ccc2-c2ccccc2)cn1	ANO1 activ -4.82
O=Cc1ccc(OCC(=O)Nc2ccccc2C(F)(F)F)cc1	none
COc1cccc(NC(=S)N(CCCN2CCCC2)Cc2cccn2Cc2ccc(Cl)cc2)c1	FID counter 36.9
COc1ccc2nc(-c3ccco3)c(-c3ccco3)nc2c1	none
CC(C)N(C(=O)c1nn(C)c2c1CSc1ccccc1-2)C1CCCCC1	TMEM16A inh 25
CN(Cc1cn[nH]c1-c1cc2ccccc2o1)CC1CCOCC1	none
Cc1ccc(N2C(=O)[C@@H]3C(c4cccnc4)=NO[C@@H]3C2=O)c(C)c1	TMEM16A inh 25
CCN(CC)C(=O)C(=O)Nc1ccc(OCc2ccccc2)cc1	none
O=C1S/C(=C\c2ccc(O)c([N+](=O)[O-])c2)C(=O)N1c1ccccc1Cl	TMEM16A inh 100
COc1ccc(CN2CCN(Cc3ccc(Br)cc3)CC2)c(OC)c1OC	TMEM16A inh 25
C/C=C(\C)C(=O)NCCN1C2=NC[C@H](Cc3ccccc3)N2C[C@H]1Cc1ccc(O)cc1	none
Brc1cccc2sc(N3CCCC3)nc12	none
